# Bioassay records: PubChem, several laboratories
# Hits are enriched below; roughly 2.1% of the tested compounds scored in any of these assays.
# UCH37 DUB inh: inhibitors of human UCH37 deubiquitinase, primary screen, biochemical, Ub-AMC cleavage, fluorescence; Ubiquitin carboxyl-terminal hydrolase isozyme L5 (Homo sapiens), Q9Y5K5; purified proteasome/UCH37; inhibition, % (no concentration beside the values); 330,000 tested, 0.33% active; AID 588478, 2011;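 active = mean inhibition over replicate wells above about 20%, limit read from the data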;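 also: 0% = compound-free wells with enzyme and 100% = wells lacking proteasome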
#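 system = Proteasome-associated human UCH37 deubiquitinase | amount = 0.15 nM proteasome as dispensed | medium = pH 7.4 Tris-HCl (50 mM) with ovalbumin, ATP-MgCl2, DTT | incubation = 30 min preincubation with enzyme, 25 min cleavage at room temperature | detection = AMC fluorescence 355/460 nm | read-out basis = percent inhibition | controls = no-proteasome and no-compound wells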
# HKDC1 inhibitor: HKDC1 hexokinase inhibitors, primary screen, biochemical, fluorescence, uHTS; recombinant HKDC1, G6PDH/diaphorase resazurin coupled fluorescence; inhibition, % at 20 µM; 340,000 tested, 0.16% active; AID 493160, 2011;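 active = inhibition above about 35% when tested at 20 µM, limit read from the data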;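 also: plate controls were DMSO wells with enzyme for no effect and DMSO wells lacking enzyme for full effect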
#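 Material – in-house recombinant HK5 (HKDC1) enzyme · Quantity – HKDC1 at 5 µg/mL · Buffer or medium – pH 8.0 Tris buffer with 10 mM MgCl2 · Reagent – glucose with 1 mM ATP · Dosing – single 20 µM dose · Times – reaction time 90 min, room temperature, protected from light · Technique – resorufin fluorescence at 613 nm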
# PfG6PD inh: PfG6PD enzyme inhibitors, primary screen, biochemical, fluorescence intensity, uHTS. PfGluPho enzyme, NADPH resazurin-diaphorase fluorescence. glucose-6-phosphate dehydrogenase-6-phosphogluconolactonase (Plasmodium falciparum 3D7). 350,000 tested, 0.78% active. inhibition, % at 20 µM. AID 504690, 2011;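 active = inhibition reaching at least a set limit at 20 µM in the primary screen, cut at about 59% in these data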;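 also: 0% = DMSO wells with substrate and 100% = DMSO wells lacking glucose-6-phosphate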
# H9c2 protect: cardioprotection against H2O2-induced cell death, primary screen, uHTS, H9c2 cells, ATPLite luminescence; H9c2 cardiomyocytes, H2O2 injury protection, 2 h; protection from H2O2 cell death, % at 20 µM; 360,000 tested, 0.63% active;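 active = compounds giving at least 50% protection of heart cells from peroxide-induced death in the single-dose screen, raw or plate-pattern-corrected value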;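 also: 0% = DMSO wells with peroxide and 100% = DMSO wells without peroxide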
# aDG glyco act: activators of alpha-DG glycosylation, primary screen, uHTS, Pro5-aDG cells, AlphaScreen; alpha-DG glycosylation AlphaScreen (IIH6); 0% Pro5, 100% B10-LARGE cell signal; 360,000 tested, 0.22% active; activation, % at 10 µM;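 active = activation of at least 8% versus controls, or a plate z-score of at least 8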;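 also: Pro5 are CHO cells carrying HIG-tagged alpha-DG that lacks glycosylation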
# Beta2AR agonist: beta2AR agonists driving receptor internalization, primary screen, cell-based, FAP fluorogen, flow cytometry | Beta-2 adrenergic receptor (Homo sapiens), P07550 | Am2.2-beta2AR cells | response, % (test concentration not listed) | 340,000 tested, 0.43% active;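 active = response above a set limit, near 3 SD of response in nonfluorescent compounds, cut at about 42% in these data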
# UCH37 confirm: retest of human UCH37 deubiquitinase inhibitors, confirmation, biochemical, Ub-AMC cleavage rate, fluorescence | shares compounds with UCH37 DUB inh | Proteasome-bound UCH37 | inhibition, % at 20 µM | 480 tested, 27% active;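 active = average inhibition over replicates above about 50%, so the earlier screening hit is confirmed, limit read from the data; inactive = the rest, counted as false positives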;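 also: based on cleavage rate fitted by regression over a 30 min kinetic read; 0% = proteasome plus Ub-AMC and 100% = Ub-AMC without proteasome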
# * hit, by the source's call; / = no result shown.
SMILES,UCH37 DUB inh,HKDC1 inhibitor,PfG6PD inh,H9c2 protect,aDG glyco act,Beta2AR agonist,UCH37 confirm
COc1ccc(CSCC(=O)NN=Cc2ccccc2O)cc1,-9,/,/,/,/,/,/
Cc1c(/C(O)=C2\C(=O)C(=O)N(CCCN(C)C)C2c2cccs2)cnn1-c1ccccc1 (stereo not drawn),35*,8,-13,6,0,3,2
Cc1ccc(CSc2nc3c(c(N(C)C)n2)CCCC3)cc1,1,-3,3,-24,1,-5,/
Cc1cccc(C(=O)N2CCCCCC2)c1,28,-2,-9,4,0,3,42
COc1ccc2cc(C(N)=O)c(=NNC(=O)c3ccco3)oc2c1,11,/,/,/,/,/,/
COC1=C(c2ccccc2)C(=O)c2ccccc2C1=O,27*,11,24,-17,1,12,33
Cc1ccc(Cc2c(-c3ccc(Br)cc3)nc3ccc(Cl)cn23)cc1,/,/,/,-7,0,/,/
Cc1cc(C)c(S(=O)(=O)N=C2C=C(SCC(=O)O)C(=O)c3ccccc32)cc1C,49*,/,/,/,/,/,82*
CCCOc1ccc(-c2c(C(=O)NN=C(C)c3ccncc3)nnn2-c2nonc2N)cc1,2,/,/,/,/,/,/
COc1ccc(Cn2nnnc2C(C(C)C)N2CCN(c3ccccc3OC)CC2)cc1 (stereo not drawn),5,4,-10,-7,1,6,/
O=C(CN1CCCc2ccccc21)NN=Cc1c(O)ccc2ccccc12,-1,/,/,/,/,/,/
COC1=CC(=O)c2ccccc2C1=O,/,3,-94,-13,5,-3,/
Cc1ccc(S(=O)(=O)N2CCOCC2)cc1C(=O)NC1CCCC1,4,-5,0,-2,0,-2,/
O=C1c2ccccc2C(=O)c2[nH]c(=O)[nH]c21,41*,16,-13,-12,1,2,48
Cc1[nH]n(-c2ccccc2)c(=O)c1C(C[N+](=O)[O-])c1ccc(Br)cc1 (stereo not drawn),29*,2,2,-38,0,28,-21
O=C(O)c1ccccc1NS(=O)(=O)c1ccc(NN=Cc2cccc(O)c2O)c([N+](=O)[O-])c1,32*,/,/,/,/,/,40
O=C(COc1ccccc1)Nc1nc(-c2ccc(S(=O)(=O)N3CCOCC3)cc2)cs1,1,-1,32,0,0,5,/
CC(C)CNC(=O)COc1cccc(C(=O)NCc2ccccc2)c1,36*,-4,-15,0,1,4,12
COc1ccc(C2CC(O)(c3ccccc3)Oc3cc(OC)c(OC)c(OC)c32)cc1 (stereo not drawn),4,16,40,9,0,-17,/
CC1CCN(CC(=O)Nc2sc3c(c2C#N)CCC3)CC1,37*,-6,-1,1,0,-14,9
C(=NNc1nc(N2CCCCC2)nc(N2CCCCC2)n1)c1c[nH]c2ccccc12,38*,/,/,/,/,/,-59
COc1cc(-c2nnc(CSc3nnc(Nc4ccc(C(C)C)cc4)s3)o2)cc(OC)c1OC,-13,-6,17,3,0,1,/
Cn1c(N2CCOCC2)c(C=NOC(=O)c2ccc(F)cc2)c2ccccc21,-4,/,/,/,/,/,/
CC(/C=C/c1ccccc1F)=NNC(=O)C(C)C,5,/,/,/,/,/,/
COc1ccccc1/C=C/C=Nn1c(COc2ccccc2)n[nH]c1=S,0,/,/,/,/,/,/
SMILES,UCH37 DUB inh,HKDC1 inhibitor,PfG6PD inh,H9c2 protect,aDG glyco act,Beta2AR agonist,UCH37 confirm
CN(C)S(=O)(=O)c1ccc(C(=O)Nc2nnc(-c3cccs3)o2)cc1,52*,-8,-21,17,-1,37,3
COCCCNC(=O)c1c(N)n(N=Cc2cccs2)c2nc3ccccc3nc12,-391,/,/,/,/,/,/
Cc1ccccc1S(=O)(=O)N=C(c1ccccc1)N(C)C,5,/,/,/,/,/,/
COc1ccc(C=NOCC(=O)N=Nc2c(O)[nH]c3ccc(Br)cc23)cc1,-1,/,/,/,/,/,/
Cn1c(C=NNC(=O)c2ccccc2)nc2ccccc21,-103,/,/,/,/,/,/
Cc1ccc(C(=O)Nc2nc3ccccc3n2CCN2CCCC2)cc1,2,-9,11,4,1,14,/
CN1N=C(/C=C/c2ccccc2)CCC1=O,3,-8,1,-2,0,-7,/
COc1ccc(C(C)=NNC(=O)c2ccc(CSc3nncn3C)cc2)cc1,6,/,/,/,/,/,/
COc1ccc([N+](=O)[O-])cc1NC(=O)c1ccc(CN(c2ccc(C)c(C)c2)S(C)(=O)=O)cc1,47*,-9,5,3,0,3,-2
CN1CCS/C1=C/C=C1\SC(=S)N(CC(=O)O)C1=O,38*,-8,-10,-12,0,5,30
Cn1cc(C=NNC(N)=S)c2ccccc21,13,/,/,/,/,/,/
O=c1[nH]c(Nc2ccccc2)cc2cc(Br)ccc12,44*,8,5,3,0,-8,19
COc1ccccc1N(N=C1Sc2ccccc2C1=O)C(C)=O,71*,/,/,/,/,/,35
O=C(c1ccco1)[C@@H]1[C@@H]2C(=O)N(c3ccccc3)C(=O)[C@@H]2C2c3ccccc3C=CN21 (stereo partly drawn),64*,3,3,2,0,3,5
Cc1cc(C(=O)NN=Cc2sc(N3CCOCC3)nc2-c2ccccc2)c(C)o1,-67,/,/,/,/,/,/
CCOC(=O)c1c(=O)n(O)c2ccc(C)cc2[n+]1[O-],39*,6,9,16,0,7,13
CCOc1ccc2c(c1)C(C)=CC(C)(C)N2S(=O)(=O)c1ccc(C)cc1,1,-1,8,-18,0,12,/
NC(=O)C1CCN(C2=C(NS(=O)(=O)c3ccc(Cl)cc3)C(=O)c3ccccc3C2=O)CC1,33*,12,8,-3,0,5,30
COc1ccc(CC(=O)Nc2cccc(-c3nnc(-c4ccco4)o3)c2)cc1,-3,-3,-3,-8,0,-2,/
Nc1c2c(=O)[nH]c(O)cc2nn1-c1ccccc1,31*,2,26,2,0,7,23
CC(=O)C(C(C)=O)C1(O)C(=O)c2ccccc2C1=O,70*,-6,-17,3,0,6,78*
Cc1ccccc1NS(=O)(=O)c1cc(C(=O)NCCC2=CCCCC2)ccc1C,40*,16,-4,-2,0,3,41
